Experimental data from ChEMBL document CHEMBL3132745, “Synthesis and Antimicrobial Activities of His(2-aryl)-Arg and Trp-His(2-aryl) Classes of Dipeptidomimetics” (Medchemcomm, 2014).
In brackets after ≈: the same amount, converted by molar mass. Activity calls are given as the source filed them. How the calls were made is not given here. Residues, ends and D or L forms follow the SMILES beside them. *: point of attachment. Boc = CC(C)(C)OC(=O)*; NHBn = c1ccc(CN*)cc1

Assays:
[1] = system: LLC-PK1; test: Cytotoxicity against pig LLC-PK1 cells assessed as cell viability after 48 hrs by neutral red uptake assay; format: cell-based, Sus scrofa; details: llc-pk1, 48 h
Summary of the method: (§1)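 Neutral red uptake assay on human cancer lines (SK-MEL, KB, BT-549, SK-OV-3) and noncancerous mammalian cells (VERO, LLC-PK1). Highest tested concentration was 10 µg/mL.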

[2] = system: Vero; test: Cytotoxicity against african green monkey Vero cells assessed as cell viability after 48 hrs by neutral red uptake assay; format: cell-based; details: chlorocebus sabaeus; summary of the method: as §1
[3] = system: SK-OV-3; test: Cytotoxicity against human SKOV3 cells assessed as cell viability after 48 hrs by neutral red uptake assay; format: cell-based; details: sk-ov-3, 48 h; summary of the method: as §1
[4] = system: KB; test: Cytotoxicity against human KB cells assessed as cell viability after 48 hrs by neutral red uptake assay; format: cell-based; summary of the method: as §1
[5] = system: BT-549; test: Cytotoxicity against human BT549 cells assessed as cell viability after 48 hrs by neutral red uptake assay; format: cell-based; details: bt-549, 48 h; summary of the method: as §1
[6] = system: SK-MEL; test: Cytotoxicity against human SK-MEL cells assessed as cell viability after 48 hrs by neutral red uptake assay; format: cell-based; summary of the method: as §1
[7] = system: Escherichia coli; test: Antibacterial activity against Escherichia coli ATCC 35218 assessed as growth inhibition after 16-20 hrs by CLSI method; format: functional, organism-based
[8] = system: Aspergillus fumigatus; test: Antifungal activity against Aspergillus fumigatus assessed as growth inhibition; format: functional, organism-based
[9] = system: Pichia kudriavzevii; test: Antifungal activity against Candida krusei assessed as growth inhibition; format: functional, organism-based
[10] = system: Nakaseomyces glabratus; test: Antifungal activity against Candida glabrata assessed as growth inhibition; format: functional, organism-based
[11] = system: Candida albicans; test: Antifungal activity against Candida albicans assessed as growth inhibition; format: functional, organism-based
[12] = system: Cryptococcus neoformans; test: Antifungal activity against Cryptococcus neoformans ATCC 90113 assessed as growth inhibition after 70-74 hrs by CLSI method; format: functional, organism-based
[13] = Cryptococcus neoformans, ATCC 90113, read-out: IC50
[14] = Cryptococcus neoformans, ATCC 90113

| Structure (SMILES) | MIC [12] | MIC [12, 14] | Activity [1] | Activity [2] | Activity [3] | Activity [4] | Activity [5] | Activity [6] | growth inhibition (GI) [7] | growth inhibition (GI) [8] | growth inhibition (GI) [9] | growth inhibition (GI) [10] | growth inhibition (GI) [11] | MFC [12] | IC50 [12, 13] | IC50 [12] | MFC [12, 14] |
| --- | --- | --- | --- | --- | --- | --- | --- | --- | --- | --- | --- | --- | --- | --- | --- | --- | --- |
| COC(=O)[C@H](CCCNC(=N)N)NC(=O)[C@H](Cc1c[nH]c(-c2ccc(C)cc2)n1)NC(=O)OC(C)(C)C | inactive |  | > 10 µg/mL | > 10 µg/mL | > 10 µg/mL | > 10 µg/mL | > 10 µg/mL | > 10 µg/mL | inactive | inactive | inactive | inactive | inactive | inactive | 16.9 µg/mL (≈ 32.9 µM) |  |  |
| COC(=O)[C@H](CCCNC(=N)N)NC(=O)[C@H](Cc1c[nH]c(-c2ccc(OC)cc2)n1)NC(=O)OC(C)(C)C | inactive |  | > 10 µg/mL | > 10 µg/mL | > 10 µg/mL | > 10 µg/mL | > 10 µg/mL | > 10 µg/mL | inactive | inactive | inactive | inactive | inactive | inactive |  | Not Active |  |
| COC(=O)[C@H](CCCNC(=N)N)NC(=O)[C@@H](N)Cc1c[nH]cn1 (H-His-Arg-OMe) | inactive |  | > 10 µg/mL | > 10 µg/mL | > 10 µg/mL | > 10 µg/mL | > 10 µg/mL | > 10 µg/mL | inactive | inactive | inactive | inactive | inactive | inactive |  | Not Active |  |
| CC(C)(C)OC(=O)N[C@@H](Cc1c[nH]c2ccccc12)C(=O)N[C@@H](Cc1c[nH]cn1)C(=O)NCc1ccccc1 (Boc-Trp-His-NHBn) | inactive |  | > 10 µg/mL | > 10 µg/mL | > 10 µg/mL | > 10 µg/mL | > 10 µg/mL | > 10 µg/mL | inactive | inactive | inactive | inactive | inactive | inactive |  | Not Active |  |
| COC(=O)[C@H](CCCNC(=N)N)NC(=O)[C@H](Cc1c[nH]c(-c2ccc(C(C)(C)C)cc2)n1)NC(=O)OC(C)(C)C | inactive |  | > 10 µg/mL | > 10 µg/mL | > 10 µg/mL | > 10 µg/mL | > 10 µg/mL | > 10 µg/mL | inactive | inactive | inactive | inactive | inactive | inactive |  | Not Active |  |
| C[C@@H]1[C@H](O)[C@@H](C)/C=C/C=C/C=C/C=C/C=C/C=C/C=C/[C@H](O[C@@H]2O[C@H](C)[C@@H](O)[C@H](N)[C@@H]2O)C[C@@H]2O[C@](O)(C[C@@H](O)C[C@@H](O)[C@H](O)CC[C@@H](O)C[C@@H](O)CC(=O)O[C@H]1C)C[C@H](O)[C@H]2C(=O)O [AMPHOTERICIN B] |  | 1.25 µg/mL (≈ 1.35 µM) |  |  |  |  |  |  |  |  |  |  |  |  | 0.69 µg/mL (≈ 0.747 µM) |  | 1.25 µg/mL (≈ 1.35 µM) |

Now from value to compound, other results behind:

| MIC [12] | MIC [12, 14] | Structure (SMILES) | Activity [1] | Activity [2] | Activity [3] | Activity [4] | Activity [5] | Activity [6] | growth inhibition (GI) [7] | growth inhibition (GI) [8] | growth inhibition (GI) [9] | growth inhibition (GI) [10] | growth inhibition (GI) [11] | MFC [12] | IC50 [12, 13] | IC50 [12] | MFC [12, 14] |
| --- | --- | --- | --- | --- | --- | --- | --- | --- | --- | --- | --- | --- | --- | --- | --- | --- | --- |
| inactive |  | COC(=O)[C@H](Cc1c[nH]c(-c2ccc(C)cc2)n1)NC(=O)[C@@H](N)Cc1c[nH]c2ccccc12 | > 10 µg/mL | > 10 µg/mL | > 10 µg/mL | > 10 µg/mL | > 10 µg/mL | > 10 µg/mL | inactive | inactive | inactive | inactive | inactive | inactive | 11.9 µg/mL (≈ 26.7 µM) |  |  |
| inactive |  | N[C@@H](Cc1c[nH]c2ccccc12)C(=O)N[C@@H](Cc1c[nH]c(-c2cccc3ccccc23)n1)C(=O)NCc1ccccc1 | > 10 µg/mL | > 10 µg/mL | > 10 µg/mL | > 10 µg/mL | > 10 µg/mL | > 10 µg/mL | inactive | inactive | inactive | inactive | inactive | inactive |  | Not Active |  |
| inactive |  | COC(=O)[C@H](Cc1c[nH]c(-c2cccc3ccccc23)n1)NC(=O)[C@H](Cc1c[nH]c2ccccc12)NC(=O)OC(C)(C)C | > 10 µg/mL | > 10 µg/mL | > 10 µg/mL | > 10 µg/mL | > 10 µg/mL | > 10 µg/mL | inactive | inactive | inactive | inactive | inactive | inactive |  | Not Active |  |
| inactive |  | COC(=O)[C@H](Cc1c[nH]cn1)NC(=O)[C@@H](N)Cc1c[nH]c2ccccc12 (H-Trp-His-OMe) | > 10 µg/mL | > 10 µg/mL | > 10 µg/mL | > 10 µg/mL | > 10 µg/mL | > 10 µg/mL | inactive | inactive | inactive | inactive | inactive | inactive |  | Not Active |  |
| inactive |  | COC(=O)[C@H](Cc1c[nH]c(-c2ccc(OC)cc2)n1)NC(=O)[C@H](Cc1c[nH]c2ccccc12)NC(=O)OC(C)(C)C | > 10 µg/mL | > 10 µg/mL | > 10 µg/mL | > 10 µg/mL | > 10 µg/mL | > 10 µg/mL | inactive | inactive | inactive | inactive | inactive | inactive |  | Not Active |  |
| inactive |  | COC(=O)[C@H](Cc1c[nH]c(-c2cccc3ccccc23)n1)NC(=O)[C@@H](N)Cc1c[nH]c2ccccc12 | > 10 µg/mL | > 10 µg/mL | > 10 µg/mL | > 10 µg/mL | > 10 µg/mL | > 10 µg/mL | inactive | inactive | inactive | inactive | inactive | inactive | 17.3 µg/mL (≈ 35.9 µM) |  |  |
